Assay results from PubChem BioAssay AID540320 (Southern Research Specialized Biocontainment Screening …, 2011).
Activity calls are given as the source filed them.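 The calls were made as follows: active = progeny virus titer drops over tenfold versus the untreated infected control, meaning log virus titer change below -1; inactive = the rest.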

The molecules below were run on HEp-2 cells, RSV plaque reduction, virus titer (assay: RSV replication inhibitors by plaque titer, orthogonal assay for RSV antiviral project, plaque reduction, HEp-2 cells, set 3 (AID 540320)). Settings: at 10 µM; hits give low values.
Outline: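 Assay system: HEp-2 cells infected with RSV Long strain; Reagent: RSV Long, MOI 0.1; Compound: single dose, 0.5% DMSO; Incubation: 48 h compound exposure at 37 °C after infection; Signal: plaque assay on fresh HEp-2, PFA fixation, neutral red staining; Measure: progeny virus titer in 48 h culture supernatant; Control set: Ribavirin 35 µM.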
In the case of COCCCNC(=O)c1ccc(Cn2c(=O)c3ccccc3n(Cc3ccc(OC)cc3)c2=O)cc1, the log virus titer change was -2.72.
COCCCNC(=O)c1ccc(Cn2c(=O)c3ccccc3n(Cc3ccc4nonc4c3)c2=O)cc1 showed a log virus titer change of -2.05.
Molecule COCCCNC(=O)c1ccc(Cn2c(=O)c3ccccc3n(Cc3ccc(Br)cc3)c2=O)cc1 has a log virus titer change of -4.51.
For Cc1cc(NC(=O)[C@@H]2CCCN2S(=O)(=O)c2cccc3cccnc23)n(C(C)(C)C)n1, the log virus titer change was -0.71 (inactive).
COCCCNC(=O)c1ccc(Cn2c(=O)c3ccccc3n(Cc3ccc(C(F)(F)F)cc3)c2=O)cc1 was tested, and the log virus titer change was -2.66.
In the case of COCCCNC(=O)c1ccc(Cn2c(=O)c3ccc(Br)cc3n(Cc3ccc(C)cc3)c2=O)cc1, the log virus titer change was -0.31 (inactive).
In the case of Cc1ccc(Cn2c(=O)n(Cc3ccc(C(=O)Nc4cc(C)nc5ccccc45)cc3)c(=O)c3ccccc32)cc1, the log virus titer change was -0.61 (inactive).
For Cc1ccc(F)cc1NC(=O)[C@@H]1CCCN1S(=O)(=O)c1cccc2cccnc12, the log virus titer change was -0.33 (inactive).
Molecule COCCCNC(=O)c1ccc(Cn2c(=O)c3ccccc3n(Cc3ccc(Cl)cc3)c2=O)cc1 has a log virus titer change of -3.12.
In the case of Cc1cccc(NC(=O)[C@@H]2CCCN2S(=O)(=O)c2cccc3cccnc23)c1C, the log virus titer change was -0.39 (inactive).
COCCCNC(=O)c1ccc(Cn2c(=O)c3ccccc3n(Cc3ccc([N+](=O)[O-])cc3)c2=O)cc1 gave a log virus titer change of -4.94.
COCCCNC(=O)c1ccc(Cn2c(=O)c3ccccc3n(Cc3ccc(C)c(C(F)(F)F)c3)c2=O)cc1 showed a log virus titer change of -2.37.
With Cc1ccc(Cn2c(=O)n(Cc3ccc(C(=O)NC(C)(C)C)cc3)c(=O)c3ccccc32)cc1 the log virus titer change was -5.38.
Cc1ccc(Cn2c(=O)n(Cc3ccc(C(=O)Nc4ccncc4)cc3)c(=O)c3ccccc32)cc1 gave a log virus titer change of -3.25.
Cc1ccc(Cn2c(=O)n(Cc3ccc(C(=O)Nc4nccs4)cc3)c(=O)c3ccccc32)cc1 was tested, and the log virus titer change was -0.01 (inactive).
